Series [1] is described as follows: Lipophilicity, log D of the compound at pH 7.4. The class given is physicochemical. As to conditions: buffer; call rule not given here.
Series [2] can be described thus: Drug uptake in NCr nude mouse tumor xenografted with human LNCAP cells at 0.63 MBq, iv measured 1 hrs post injection by gamma counting. The class given is ADME, organism-based, Neoplasm. The following applies: in vivo.
Series [3] concerns Kidney. The series can be described thus: Drug uptake in NCr nude mouse kidney xenografted with human LNCAP cells at 37 MBq, iv measured 2 hrs post injection by gamma counting. The class given is ADME, organism-based. As to conditions: in vivo. The method, boiled down: (§1)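 Male NCr nude mice bearing LNCap tumours (PSMA-expressing) received 37 MBq of the radioiodinated PSMA-TAAG conjugate via the tail vein. Distribution was followed by scintigraphic imaging at 2 h and 24 h post-injection, with a fused scintigraphic-CT image taken at 23 h.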

Series [4] in a line: Drug uptake in NCr nude mouse tumor xenografted with human LNCAP cells at 37 MBq, iv measured 2 hrs post injection by gamma counting. The following applies: in vivo. The class given is ADME, organism-based, Neoplasm. A digest of the protocol: as §1
In series [5] the test system is Thyroid gland. In words: Drug uptake in NCr nude mouse thyroid xenografted with human LNCAP cells at 37 MBq, iv measured 24 hrs post injection by gamma counting. The class given is ADME, organism-based. As to conditions: in vivo. A digest of the protocol:
as §1

Series [6] is described as follows: Drug uptake in NCr nude mouse tumor xenografted with human LNCAP cells at 37 MBq, iv measured 24 hrs post injection by gamma counting. As to conditions: in vivo. The class given is ADME, organism-based, Neoplasm. The method, boiled down: as §1
Series [7] is described as follows: Drug uptake in NCr nude mouse tumor xenografted with human LNCAP cells at 0.63 MBq, iv measured 23 hrs post injection by gamma counting. The following applies: in vivo. The class given is ADME, organism-based, Neoplasm.
A short description of series [8]: Drug uptake in NCr nude mouse tumor xenografted with human LNCAP cells measured 1 hr post injection in presence of PSMA inhibition PMPA. The class given is ADME, Neoplasm. The following applies: tumor (human LNCaP xenograft), with PMPA (PSMA inhibitor), amount not stated, read-out: Drug uptake.
Series [9] concerns Urinary bladder. In words: Drug uptake in NCr nude mouse bladder xenografted with human LNCAP cells at 37 MBq, iv measured 2 hrs post injection by gamma counting. The class given is ADME, organism-based. As to conditions: in vivo. A digest of the protocol: as §1
For series [10], the system named is Thyroid gland. In words: Drug uptake in NCr nude mouse thyroid xenografted with human LNCAP cells at 0.63 MBq, iv measured 23 hrs post injection by gamma counting. The class given is ADME, organism-based. The following applies: in vivo.
For a further series, the system named is Lung. The series can be described thus: Biodistribution in Balb/c mouse lungs at 1.37 MBq, iv up to 30 mins by gamma counter. The class given is ADME, organism-based. The following applies: in vivo, 0.5 h.
The subject of series [11] is Mus musculus. In words: Biodistribution in Balb/c mouse small intestine at 1.37 MBq, iv up to 30 mins by gamma counter. The class given is ADME, organism-based. The following applies: in vivo, 0.5 h.
Series [12] relates to Mus musculus. The series can be described thus: Biodistribution in Balb/c mouse large intestine at 1.37 MBq, iv up to 30 mins by gamma counter. The class given is ADME, organism-based. As to conditions: in vivo, 0.5 h.
Series [13] is described as follows: Stability of the compound in PBS at pH 7.4 after 48 hrs. The class given is physicochemical. As to conditions: buffer, pH 7.4, 48 h.
The subject of another series is Spleen. In words: Biodistribution in Balb/c mouse spleen at 1.37 MBq, iv up to 30 mins by gamma counter. The class given is ADME, organism-based. As to conditions: in vivo, 0.5 h.
In series [14] the test system is Thyroid gland. The series can be described thus: Biodistribution in Balb/c mouse thyroid at 1.37 MBq, iv up to 30 mins by gamma counter. The class given is ADME, organism-based. The following applies: in vivo, 0.5 h.
The test system of series [15] is Mus musculus. In words: Biodistribution in Balb/c mouse skeletal muscle at 1.37 MBq, iv up to 30 mins by gamma counter. The class given is ADME, organism-based, Muscle tissue. As to conditions: in vivo, 0.5 h.
Series [16] concerns Urinary bladder. In words: Biodistribution in Balb/c mouse bladder at 1.37 MBq, iv up to 30 mins by gamma counter. As to conditions: in vivo, 0.5 h. The class given is ADME, organism-based.
The next series concerns Liver. In words: Biodistribution in Balb/c mouse liver at 1.37 MBq, iv up to 30 mins by gamma counter. The class given is ADME, organism-based. As to conditions: in vivo, 0.5 h.
For series [17], the system named is Kidney. In words: Biodistribution in Balb/c mouse kidneys at 1.37 MBq, iv up to 30 mins by gamma counter. The class given is ADME, organism-based. As to conditions: in vivo, 0.5 h.
The test system of the next series is Brain. In words: Biodistribution in Balb/c mouse brain at 1.37 MBq, iv up to 30 mins by gamma counter. The class given is ADME, organism-based. As to conditions: in vivo, 0.5 h.
Series [18] has as its system Mus musculus. In words: Biodistribution in Balb/c mouse adrenals at 1.37 MBq, iv up to 30 mins by gamma counter. The class given is ADME, organism-based, Adrenal tissue. As to conditions: in vivo, 0.5 h.
The test system of a further series is Bone. The series can be described thus: Biodistribution in Balb/c mouse bone at 1.37 MBq, iv up to 30 mins by gamma counter. The following applies: in vivo, 0.5 h. The class given is ADME, organism-based, Bone element.
In a further series the test system is Blood. In words: Biodistribution in Balb/c mouse blood at 1.37 MBq, iv up to 30 mins by gamma counter. The class given is ADME, organism-based. As to conditions: in vivo, 0.5 h.
Series [19] in a line: Stability in PBS at pH 7.4 assessed as deiodination of compound after 48 hrs. The class given is physicochemical. As to conditions: buffer, pH 7.4, 48 h.
In another series the test system is Stomach. In words: Biodistribution in Balb/c mouse stomach at 1.37 MBq, iv up to 30 mins by gamma counter. The class given is ADME, organism-based. The following applies: in vivo, 0.5 h.
Another series concerns Heart. The series can be described thus: Biodistribution in Balb/c mouse heart at 1.37 MBq, iv up to 30 mins by gamma counter. The class given is ADME, organism-based. As to conditions: in vivo, 0.5 h.

SMILES strings stand for the structures. A value given as a limit tells only on which side of the number the result lay.

As for `O=C(O)c1ccc(I)cc1`, the logD in series [1] is 0.07.

For the molecule `O=C(O)CC[C@H](NC(=O)N[C@@H](CCCCNC(=O)Cn1cc([123I])nn1)C(=O)O)C(=O)O`, the Drug uptake in [2] is 20 % ID/g; in the series with Kidney [3], “Active”; in series [4], “Active”; in the series with Thyroid gland [5], “Active”; in series [6], “Active”; in series [7], 15 % ID/g. In addition, the Drug uptake entry in the series on Urinary bladder [9] is “Active”; in the series with Thyroid gland [10], 10 % ID/g. The tissue uptake at 1 h in series [8] is below 2 %ID/g. The molecule also yielded a log distribution coefficient (logD) in series [1] of -3.23.

Take `O=C(O)Cn1cc([123I])nn1`: the Drug uptake entry in the series on Lung, in the series on Mus musculus [11], with Mus musculus [12], in the series with Spleen, in the series on Thyroid gland [14] and with Mus musculus [15] was “Not Active” throughout. For the same molecule, the Drug uptake entry with Urinary bladder [16] is on record as “Active”; with Liver, “Not Active”; in the series with Kidney [17] it was “Not Active”; in the series on Brain, “Not Active”; with Mus musculus [18] it was “Not Active”; with Bone, “Not Active”. Also, the Drug uptake entry in the series with Blood, in the series with Stomach and with Heart was “Not Active” throughout. The Stability result in series [13] and in [19] was “Stable” in each case. The molecule also returned a logD in [1] of -2.58.
